Molecules are shown by their SMILES. The source made the active and inactive calls.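 Rule for the calls, unless noted: active = viability at or below 10% of carrier control in both of two separate runs; inconclusive = viability at or below 10% in only one of the two runs; inactive = the rest.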

Experiment [1] is described as follows: Her2 expression decrease, cell viability multiplex – SKBR3 breast tumor cells, AlphaScreen, ATP viability, primary screen (AID 461;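 active = Her2 level under about 52% in both replicate screens, with viability over 70% of control, limit read from the data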;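 for Her2 level: lower value means less Her2 protein in the cells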;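 for viability: percent of carrier control wells set as 100% viability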). As to conditions: SKBR3 Her2 protein level, 18-24 h, measured here: SKBR3 viability, ATP luminescence, at 10 µM.
Experiment [2] has as its target Receptor tyrosine-protein kinase erbB-2 (Homo sapiens) (UniProt P04626). The experiment is described as above. As to conditions: 18-24 h, at 10 µM, stronger effect = lower value.
A short description of experiment [3]: reduced viability of SK-BR-3 breast cancer cells – cell-based, 24 h, human, pilot screen (AID 572).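 Note: compound exposure lasted between 18 and 24 h rather than exactly 24 h; 100% = carrier-treated control wells.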 To be noted: SK-BR-3 viability, CellTiter-Glo luminescence, at 10 µM, stronger effect = lower value.
Experiment [4] can be described thus: HUVEC growth inhibition – cell-based, human, primary screen (AID 575;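 active = viability at or below 30% in both replicate assays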;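 note: 100% = median of untreated cell wells with 0.1% DMSO on each plate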). As to conditions: HUVEC proliferation, CellTiter-Glo luminescence, 72 h; at 10 µM; stronger effect = lower value. In a few lines: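 Test system: HUVEC primary cells. Quantity: 1250 endothelial cells in each well. Dosing: single-point 10 µM, DMSO 0.1% final. Incubation: 72 h treatment at 37 °C. Measured by: CTG luminescence. Control set: DMSO cell controls and MePR drug controls. Plate: collagen-coated 384-well format.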

Experiment [5] is described as follows: H69AR cell proliferation blockers – human, duplicate replicates, primary screen (AID 580;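 active = viability at or under a set limit in both replicates, limit being median viability minus 3 SD, cut at about 48% in these data, passing the limit was not always enough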;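 note: 100% = mean luminescence of untreated wells and 0% = no signal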). As to conditions: H69AR lung tumor cells viability, ATP luminescence, 72 h; at 10 µM; stronger effect = lower value.
Experiment [6] can be described thus: MRP1 drug-resistance reversers in H69AR cells – cell-based, doxorubicin co-treatment, pilot screen (AID 601;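 active = viability loss from added drug above about 55%, and viability with drug at most 40%, in both replicates, limit read from the data, passing the limit was not always enough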). To be noted: CellTiter-Glo, 72 h, at 10 µM; for differential viability (reversal): stronger effect = higher value.
A short description of experiment [7]: yeast transport mutant growth inhibition pilot in 384-well plates, post-Golgi transport modulator project (AID 636; in the data active = inhibition above about 31%). To be noted: absorbance 615 nm, about 18 h, stronger effect = higher value.
Experiment [8] is described as follows: growth suppression of yeast trafficking mutant, preliminary HTS, modulators of trafficking downstream of Golgi apparatus project, 1536-format plate, OD 615 nm (AID 637; in the data active = inhibition above about 30%). As to conditions: yeast transport mutant growth, absorbance 615 nm, 18 h; stronger effect = higher value.
Where [9] appears, read: H69AR cells + 2 uM doxorubicin, measured here: viability with 2 uM doxorubicin, stronger effect = lower value.
The mark [10] stands for this setting: H69AR cells, compound alone cytotoxicity.

Receptor tyrosine-protein kinase erbB-2 (Homo sapiens), sequence (P04626 whole entry, looked up): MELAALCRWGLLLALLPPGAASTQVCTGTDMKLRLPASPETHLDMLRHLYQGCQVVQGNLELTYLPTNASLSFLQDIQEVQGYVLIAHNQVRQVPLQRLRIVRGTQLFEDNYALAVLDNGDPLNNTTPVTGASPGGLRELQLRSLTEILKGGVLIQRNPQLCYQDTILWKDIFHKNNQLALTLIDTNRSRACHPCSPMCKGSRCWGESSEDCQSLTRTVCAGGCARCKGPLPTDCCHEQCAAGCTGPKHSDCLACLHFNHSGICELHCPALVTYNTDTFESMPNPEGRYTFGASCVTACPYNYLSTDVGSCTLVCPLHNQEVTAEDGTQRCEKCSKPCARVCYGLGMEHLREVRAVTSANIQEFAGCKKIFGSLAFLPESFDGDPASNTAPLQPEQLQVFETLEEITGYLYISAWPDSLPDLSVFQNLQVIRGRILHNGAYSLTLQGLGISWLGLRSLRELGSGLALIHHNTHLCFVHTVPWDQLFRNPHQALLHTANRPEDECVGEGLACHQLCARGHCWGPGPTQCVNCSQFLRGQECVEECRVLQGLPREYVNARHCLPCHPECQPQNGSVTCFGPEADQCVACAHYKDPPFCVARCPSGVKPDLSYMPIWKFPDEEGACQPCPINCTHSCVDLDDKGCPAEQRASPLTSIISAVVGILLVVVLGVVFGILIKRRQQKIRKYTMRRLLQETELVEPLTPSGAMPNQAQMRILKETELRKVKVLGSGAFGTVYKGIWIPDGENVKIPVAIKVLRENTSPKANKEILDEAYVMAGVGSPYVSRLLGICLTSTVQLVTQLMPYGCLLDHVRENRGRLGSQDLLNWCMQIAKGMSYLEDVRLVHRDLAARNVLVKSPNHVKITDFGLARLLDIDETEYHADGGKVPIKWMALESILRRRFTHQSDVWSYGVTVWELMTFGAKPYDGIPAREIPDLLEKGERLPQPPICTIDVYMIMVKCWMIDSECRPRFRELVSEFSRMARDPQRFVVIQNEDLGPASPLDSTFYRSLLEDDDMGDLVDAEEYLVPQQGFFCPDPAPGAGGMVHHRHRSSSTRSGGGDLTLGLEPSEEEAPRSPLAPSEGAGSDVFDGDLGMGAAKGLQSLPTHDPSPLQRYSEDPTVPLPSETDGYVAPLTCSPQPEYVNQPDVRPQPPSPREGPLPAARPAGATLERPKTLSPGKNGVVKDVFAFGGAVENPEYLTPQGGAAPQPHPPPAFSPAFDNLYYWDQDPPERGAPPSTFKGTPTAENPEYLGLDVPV

In the case of `CN(C)CCCNC(=O)c1ccc(CN(c2ccccc2)S(C)(=O)=O)cc1`, the viability in experiment [1] was 97.5%; in experiment [3] it was 97.5% (inactive); in experiment [4] it was 86.4% (inactive); in experiment [5], 92.1% (inactive); in experiment [6] (setting [9]) it was 89%; in experiment [6] (setting [10]), 92.1%. Also, the Her2 level in experiment [2] was 96% (inactive). The differential viability (reversal) in experiment [6] (H69AR cells + 2 uM doxorubicin) is 3.06% (inactive). The inhibition in experiment [7] is 0.91% (inactive); in experiment [8], -7.87% (inactive).

Consider `CCCCC(CC)C(=O)Nc1ccc(Cl)cn1` (stereo not given), for which the viability is 103% in experiment [1]; 103% (inactive) in experiment [3]; 98.3% (inactive) in experiment [4]; 94.3% (inactive) in experiment [5]; 82.1% in experiment [6] (setting [9]); 94.3% in experiment [6] (setting [10]). Besides, in experiment [2], the Her2 level is 102% (inactive). Besides, the differential viability (reversal) in experiment [6] (H69AR cells + 2 uM doxorubicin) is 12.2% (inactive). Further, the inhibition in experiment [7] was -5.47% (inactive); in experiment [8], 1.97% (inactive).

On to `CCC(=O)Nc1c(C#N)c2nc3ccccc3nc2n1-c1ccccc1C`, for which the viability is 95% in experiment [1]; 95% (inactive) in experiment [3]; 99.2% (inactive) in experiment [4]; 87.5% (inactive) in experiment [5]; 91% in experiment [6] (setting [9]); 87.5% in experiment [6] (setting [10]). The Her2 level in experiment [2] is 82.5% (inactive). In addition, the differential viability (reversal) in experiment [6] (H69AR cells + 2 uM doxorubicin) is -3.52% (inactive). The figures for the inhibition in experiment [7] and in experiment [8] were -5.2% (inactive) and 8.85% (inactive), respectively.

For the compound `O=C(Nc1ccc(F)cc1F)NC1CC(=O)N(Cc2ccccc2)C1` (stereo not given), the viability in experiment [1] was 92.5%; in experiment [3], 92.5% (inactive); in experiment [4], 109% (inactive); in experiment [5] it was 95.1% (inactive); in experiment [6] (setting [9]) it was 94.8%; in experiment [6] (setting [10]) it was 95.1%. Besides, in experiment [2], the Her2 level was 89.5% (inactive). Also, the differential viability (reversal) in experiment [6] (H69AR cells + 2 uM doxorubicin) was 0.32% (inactive). The inhibition in experiment [7] is 1.78% (inactive); in experiment [8], 26.2% (inactive).

Regarding `O=C(NCCN1CCOCC1)C1CC(=O)N(c2ccc(F)c(Cl)c2)C1` (stereo not given), the viability was 124% in experiment [1]; 124% (inactive) in experiment [3]; 100% (inactive) in experiment [4]; 98.2% (inactive) in experiment [5]; 94.9% in experiment [6] (setting [9]); 98.2% in experiment [6] (setting [10]). Moreover, in experiment [2], the Her2 level is 111% (inactive). Also, in experiment [6] (H69AR cells + 2 uM doxorubicin), the differential viability (reversal) was 3.27% (inactive). The inhibition in experiment [7] was -1.18% (inactive); in experiment [8], -4.03% (inactive).

As to `COc1cc(C(=O)N2CCC(c3nc(-c4cccnc4)no3)CC2)cc(OC)c1OC`, the viability in experiment [1] is 96%; in experiment [3], 96% (inactive); in experiment [4], 110% (inactive); in experiment [5], 93.9% (inactive); in experiment [6] (setting [9]), 82.8%; in experiment [6] (setting [10]) it was 93.9%. Moreover, in experiment [2], the Her2 level was 110% (inactive). In addition, in experiment [6] (H69AR cells + 2 uM doxorubicin), the differential viability (reversal) is 11.1% (inactive). Further, the figures for the inhibition in experiment [7] and in experiment [8] were -2.16% (inactive) and 6% (inactive), respectively.

In the case of `Clc1ccc2nc(N3CCCCC3)[nH]c2c1`, the viability in experiment [1] was 90.5%; in experiment [3], 90.5% (inactive); in experiment [4], 105% (inactive); in experiment [5], 91.9% (inactive); in experiment [6] (setting [9]), 80.3%; in experiment [6] (setting [10]), 91.9%. The Her2 level in experiment [2] is 78.5% (inactive). The differential viability (reversal) in experiment [6] (H69AR cells + 2 uM doxorubicin) is 11.6% (inactive). Also, the inhibition in experiment [7] is -7.84% (inactive); in experiment [8] it was 2.79% (inactive).

Take `Cc1cc(NC(=O)CSc2ccc(Cl)cc2)no1`: the viability was 88.5% in experiment [1]; 88.5% (inactive) in experiment [3]; 91.3% (inactive) in experiment [4]; 61% (inactive) in experiment [5]; 71.7% in experiment [6] (setting [9]); 61% in experiment [6] (setting [10]). In addition, the Her2 level in experiment [2] was 114% (inactive). The differential viability (reversal) in experiment [6] (H69AR cells + 2 uM doxorubicin) was -10.7% (inactive). Also, the inhibition in experiment [7] is -0.66% (inactive); in experiment [8], 22.3% (inactive).

As to `COc1cc(OC)c(C2C(C#N)=C(N)OC3=C2C(=O)CC(C)(C)C3)cc1OC` (stereo not given), the viability in experiment [1] is 85.5%; in experiment [3], 85.5% (inactive); in experiment [4] it was 61.9% (inactive); in experiment [5], 83.2% (inactive); in experiment [6] (setting [9]), 84.7%; in experiment [6] (setting [10]) it was 83.2%. The Her2 level in experiment [2] is 106% (inactive). The differential viability (reversal) in experiment [6] (H69AR cells + 2 uM doxorubicin) was -1.53% (inactive). The inhibition is 0.91% (inactive) in experiment [7] and -9.02% (inactive) in experiment [8].

In the case of `Nc1nc(-c2ccccc2Br)cs1`, the viability in experiment [1] is 91.5%; in experiment [3] it was 91.5% (inactive); in experiment [4], 86.3% (inactive); in experiment [5] it was 91.5% (inactive); in experiment [6] (setting [9]), 81.8%; in experiment [6] (setting [10]), 91.5%. The Her2 level in experiment [2] is 96.5% (inactive). For the same compound, the differential viability (reversal) in experiment [6] (H69AR cells + 2 uM doxorubicin) is 9.75% (inactive). For the same compound, the inhibition in experiment [7] is -0.66% (inactive); in experiment [8], -8.55% (inactive).

As to `Cc1ccc(Nc2nc(CSc3nnnn3C)cs2)cc1`, the viability in experiment [1] was 101%; in experiment [3], 101% (inactive); in experiment [4] it was 95.3% (inactive); in experiment [5], 113% (inactive); in experiment [6] (setting [9]), 87.4%; in experiment [6] (setting [10]) it was 113%. For the same compound, the Her2 level in experiment [2] is 96% (inactive). The differential viability (reversal) in experiment [6] (H69AR cells + 2 uM doxorubicin) is 25.7% (inactive). For the same compound, the inhibition in experiment [7] was -7.24% (inactive); in experiment [8], -1.45% (inactive).

Take `CC1=C(C)[N+](=O)C2CCCCC2N1[O-]` (stereo not given): the viability in experiment [1] was 89%; in experiment [3], 89% (inactive); in experiment [4], 104% (inactive); in experiment [5], 94.4% (inactive); in experiment [6] (setting [9]) it was 84.6%; in experiment [6] (setting [10]), 94.4%. Besides, the Her2 level in experiment [2] was 112% (inactive). Also, the differential viability (reversal) in experiment [6] (H69AR cells + 2 uM doxorubicin) is 9.79% (inactive). Further, the inhibition in experiment [7] was -5.97% (inactive); in experiment [8], -9.34% (inactive).

For the compound `CCOC(=O)c1cnc(-n2nc(C)cc2C)nc1Nc1cccc(C(C)=O)c1`, the viability is 87.5% in experiment [1]; 87.5% (inactive) in experiment [3]; 95.7% (inactive) in experiment [4]; 88% (inactive) in experiment [5]; 97.5% in experiment [6] (setting [9]); 88% in experiment [6] (setting [10]). Moreover, the Her2 level in experiment [2] was 110% (inactive). Also, in experiment [6] (H69AR cells + 2 uM doxorubicin), the differential viability (reversal) was -9.45% (inactive). Further, the results for the inhibition in experiment [7] and in experiment [8] were 1.32% (inactive) and -4.35% (inactive), respectively.

In the case of `CCN(CC)S(=O)(=O)c1ccc2c(c1)nc(SCC(=O)NC1CC1)n2-c1ccccc1OC`, the viability in experiment [1] is 92.5%; in experiment [3] it was 92.5% (inactive); in experiment [4], 67.8% (inactive); in experiment [5] it was 91.3% (inactive); in experiment [6] (setting [9]), 77.1%; in experiment [6] (setting [10]), 91.3%. Moreover, the Her2 level in experiment [2] is 86.5% (inactive). In experiment [6] (H69AR cells + 2 uM doxorubicin), the differential viability (reversal) was 14.2% (inactive). The inhibition in experiment [7] was -5.81% (inactive); in experiment [8], 3.65% (inactive).

As for `Cc1ccc2cc(CN(CC3CCCO3)S(=O)(=O)c3ccc4c(c3)OCCO4)c(=O)[nH]c2c1C` (stereo not given), the viability in experiment [1] is 86.5%; in experiment [3] it was 86.5% (inactive); in experiment [4] it was 84.1% (inactive); in experiment [5], 86.1% (inactive); in experiment [6] (setting [9]), 82.9%; in experiment [6] (setting [10]) it was 86.1%. Further, the Her2 level in experiment [2] was 80% (inactive). For the same compound, the differential viability (reversal) in experiment [6] (H69AR cells + 2 uM doxorubicin) is 3.25% (inactive). The inhibition is -5.07% (inactive) in experiment [7] and -6.03% (inactive) in experiment [8].

As for `Cc1cnc(C(=O)OCC(=O)Nc2ccc(Oc3ccccc3)cc2)cn1`, the viability in experiment [1] is 77%; in experiment [3], 77% (inactive); in experiment [4], 91.5% (inactive); in experiment [5] it was 91.9% (inactive); in experiment [6] (setting [9]), 82.3%; in experiment [6] (setting [10]), 91.9%. Further, the Her2 level in experiment [2] was 102% (inactive). Besides, in experiment [6] (H69AR cells + 2 uM doxorubicin), the differential viability (reversal) was 9.6% (inactive). In addition, the inhibition is 5.51% (inactive) in experiment [7] and -21.7% (inactive) in experiment [8].

These data come from PubChem BioAssay.
